The record followed here is ChEMBL document CHEMBL1671853, “Decrease of atazanavir and lopinavir plasma concentrations in a boosted double human immunodeficiency virus protease inhibitor salvage regimen” (Antimicrob Agents Chemother, 2008).

Series [1] is described as follows: Cmax in HIV-1 infected patient at 100 mg, po bid coadministered with 400 mg, po bid of Lopinavir and 300 mg, po qd of atazanavir. The class given is ADME, organism-based. Also on record: dose 100 mg, route oral. Particulars: human, in vivo. In a few lines: (§1)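 Retrospective steady-state TDM data from HIV-1-infected adults (n = 17 per group, matched for sex, age, ethnicity and body weight), taken after at least 2 weeks on therapy. Plasma sampled before dosing and at 1, 2, 4, 6, 9, 12 and 24 h, with food of approximately 2,500 kJ (21% fat). Drug levels measured by validated LC-MS/MS; parameters from noncompartmental analysis; geometric means (90% CI).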

Series [2] concerns Homo sapiens. The experiment in a line: Apparent oral clearance in HIV-1 infected patient at 100 mg, po qd coadministered with 300 mg, po qd of atazanavir and NRTI. Particulars: in vivo.
Series [3] can be described thus: Half life in HIV-1 infected patient at 100 mg, po bid coadministered with 300 mg, po qd of atazanavir and NRTI. Conditions: human, in vivo.
Series [4] is described as follows: Cmax in HIV-1 infected patient at 100 mg, po bid coadministered with 400 mg, po bid of Lopinavir and NRTI. The class given is ADME, organism-based. Further details: dose 100 mg, route oral. Particulars: human, in vivo. A digest of the protocol:
(§2)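 HIV-1-infected adults on LPV-RTV gel capsules plus NRTI (n = 17, matched pairs) at steady state after at least 2 weeks of therapy, under a standardized routine TDM protocol with food of approximately 2,500 kJ (21% fat). Plasma sampled predose and at 1, 2, 4, 6, 9 and 12 h. Concentrations by validated LC-MS/MS; noncompartmental parameters given as geometric means (90% CI).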

The nature of series [5]: Cmax in HIV-1 infected patient at 100 mg, po qd coadministered with 300 mg, po qd of atazanavir and NRTI. Particulars: human, in vivo.
The nature of series [6]: AUC in HIV-1 infected patient at 100 mg, po bid coadministered with 400 mg, po bid of Lopinavir and 300 mg, po qd of atazanavir. The class given is ADME, organism-based. Particulars: human, plasma. A digest of the protocol:
as §1

Series [7] in a line: AUC in HIV-1 infected patient at 100 mg, po bid coadministered with 400 mg, po bid of Lopinavir and NRTI. The class given is ADME, organism-based. Particulars: human, plasma. In a few lines:
as §2

The nature of series [8]: Half life in HIV-1 infected patient at 100 mg, po bid coadministered with 400 mg, po bid of Lopinavir and NRTI. Particulars: human, in vivo.
Series [9] has as its system Homo sapiens. The experiment in a line: Apparent oral clearance in HIV-1 infected patient at 100 mg, po bid coadministered with 400 mg, po bid of Lopinavir and NRTI. The series is classed as ADME, organism-based. Particulars: in vivo. In a few lines: as §2
Series [10] is described as follows: AUC in HIV-1 infected patient at 100 mg, po qd coadministered with 300 mg, po qd of atazanavir and NRTI. Conditions: human, plasma.
Series [11] can be described thus: Apparent oral clearance in HIV-1 infected patient at 400 mg, po bid coadministered with 100 mg, po bid of ritonavir with NRTI. The class given is ADME, organism-based. Conditions: human, in vivo. In a few lines: as §2
Series [12] in a line: Cmax in HIV-1 infected patient at 400 mg, po bid coadministered with 100 mg, po bid of ritonavir and 300 mg, po qd of atazanavir. The class given is ADME, organism-based. Further details: dose 400 mg, route oral. Particulars: human, in vivo. A digest of the protocol:
as §1

The nature of series [13]: AUC in HIV-1 infected patient at 400 mg, po bid coadministered with 100 mg, po bid of ritonavir and NRTI. Particulars: human, plasma. The series is classed as ADME, organism-based. In a few lines:
as §2

Series [14] can be described thus: Half life in HIV-1 infected patient at 400 mg, po bid coadministered with 100 mg, po bid of ritonavir and NRTI. The series is classed as ADME, organism-based. Particulars: human, in vivo. In a few lines: as §2
Series [15] in a line: Apparent oral clearance in HIV-1 infected patient at 400 mg, po bid coadministered with 100 mg, po bid of ritonavir and 300 mg, po qd of atazanavir. The class given is ADME, organism-based. Particulars: human, in vivo. A digest of the protocol:
as §1

Series [16] can be described thus: Half life in HIV-1 infected patient at 400 mg, po bid coadministered with 100 mg, po bid of ritonavir and 300 mg, po qd of atazanavir. The class given is ADME, organism-based. Conditions: human, in vivo. A digest of the protocol: as §1
Series [17] in a line: AUC in HIV-1 infected patient at 400 mg, po bid coadministered with 100 mg, po bid of ritonavir and 300 mg, po qd of atazanavir. The class given is ADME, organism-based. Particulars: human, plasma. In a few lines:
as §1

Series [18] is described as follows: Cmax in HIV-1 infected patient at 400 mg, po bid coadministered with 100 mg, po bid of ritonavir and NRTI. The class given is ADME, organism-based. Also on record: dose 400 mg, route oral. Particulars: human, in vivo. A digest of the protocol:
as §2

The nature of series [19]: Half life in HIV-1 infected patient at 300 mg, po qd coadministered with 400 mg, po bid and 100 mg, po bid of Lopinavir and ritonavir respectively. The class given is ADME, organism-based. Conditions: human, in vivo. A digest of the protocol: as §1
Series [20] in a line: Half life in HIV-1 infected patient at 300 mg, po qd coadministered with 100 mg of ritonavir, po qd and NRTI. The class given is ADME, organism-based. Particulars: human, in vivo. A digest of the protocol:
as §1

The nature of series [21]: Apparent oral clearance in HIV-1 infected patient at 300 mg, po qd coadministered with 400 mg, po bid and 100 mg, po bid of Lopinavir and ritonavir respectively. The series is classed as ADME, organism-based. Conditions: human, in vivo. In a few lines:
as §1

Series [22] is described as follows: Oral clearance in HIV-1 infected patient at 300 mg, po qd coadministered with 100 mg of ritonavir, po qd and NRTI. The class given is ADME, organism-based. Conditions: human, in vivo. A digest of the protocol: as §1
A short description of series [23]: AUC in HIV-1 infected patient at 300 mg, po qd coadministered with 100 mg of ritonavir, po qd and NRTI. The class given is ADME, organism-based. Particulars: human, plasma. In a few lines: as §1
Series [24] is described as follows: Cmax in HIV-1 infected patient at 300 mg, po qd coadministered with 400 mg, po bid and 100 mg, po bid of Lopinavir and ritonavir respectively. The class given is ADME, organism-based. Further details: dose 300 mg, route oral. Particulars: human, in vivo. In a few lines: as §1
Series [25] can be described thus: Cmax in HIV-1 infected patient at 300 mg, po qd coadministered with 100 mg of ritonavir, po qd and NRTI. The class given is ADME, organism-based. Further details: dose 300 mg, route oral. Conditions: human, in vivo. A digest of the protocol:
as §1

A short description of series [26]: AUC in HIV-1 infected patient at 300 mg, po qd coadministered with 400 mg, po bid and 100 mg, po bid of Lopinavir and ritonavir respectively. The class given is ADME, organism-based. Particulars: human, plasma. In a few lines:
as §1

The term Cmax denotes the peak of the concentration-time curve. As usually defined, the CL/F is the apparent clearance, not corrected for the fraction that reaches the circulation. A word on the half-life: it is how long it takes for the measured level to halve. As a reminder, the AUC is the area under the concentration-time curve, a measure of exposure. For the compound `CC(C)c1nc(CN(C)C(=O)N[C@H](C(=O)N[C@@H](Cc2ccccc2)C[C@H](O)[C@H](Cc2ccccc2)NC(=O)OCc2cncs2)C(C)C)cs1` [RITONAVIR], the values for the Cmax in series [1], in series [4] and in series [5] were 468 ng/mL, 525 ng/mL and 869 ng/mL, respectively. Besides, the CL/F in the series with Homo sapiens [2] was 199 mL/min; in the series with Homo sapiens [9] it was 440 mL/min. Moreover, the half-life in series [3] is 4.58 h; in [8], 4.03 h. Besides, the area under the curve (AUC) worked out at 3290 ng·h/mL in [6], 3580 ng·h/mL in series [7] and 7770 ng·h/mL in series [10].

As for `Cc1cccc(C)c1OCC(=O)N[C@@H](Cc1ccccc1)[C@@H](O)C[C@H](Cc1ccccc1)NC(=O)[C@H](C(C)C)N1CCCNC1=O` [LOPINAVIR], the CL/F in series [11] came to 99 mL/min; in [15], 133 mL/min. Moreover, the Cmax in series [12] was 5250 ng/mL; in series [18] it was 6850 ng/mL. The AUC in [13] worked out at 59700 ng·h/mL; in series [17], 48500 ng·h/mL. In addition, the results for the half-life in series [14] and in series [16] were 8.21 h and 6.56 h, respectively.

Consider `COC(=O)N[C@H](C(=O)N[C@@H](Cc1ccccc1)[C@@H](O)CN(Cc1ccc(-c2ccccn2)cc1)NC(=O)[C@@H](NC(=O)OC)C(C)(C)C)C(C)(C)C` [ATAZANAVIR], for which the half-life is 7.79 h in series [19] and 7.21 h in series [20]. Moreover, the CL/F in [21] was found to be 185 mL/min; in [22], 154 mL/min. Moreover, the AUC in [23] turned out to be 30300 ng·h/mL; in series [26], 26400 ng·h/mL. For the same compound, the Cmax came to 2260 ng/mL in [24] and 2740 ng/mL in series [25].
